Calls of active or inactive are those of the source. The calls are words filed in the database; no cut-off is given here.
Assays:
[1] = biological target: T1, NAD-dependent protein deacylase sirtuin-6 (Homo sapiens, UniProt Q8N6T7); assay: Activation of N-terminal his-tagged human SIRT6 expressed in Escherichia coli M15 [pREP4] assessed as increase in peptide demyristoylation at 20 uM incubated for 120 mins using Ac-EALPKK(Myr)-AMC substrate by FDL assay relative to control
Method in brief: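 Demyristoylation: 1 µM recombinant SIRT6 preincubated with compound for 20 min at 37 °C in 50 mM Tris-HCl pH 8.0, BSA 1 mg/mL, 1 mM DTT, with 10 µM Ac-EALPKK(Myr)-AMC. Started with 1 mM NAD and run 120 min at 37 °C. Developed 120 min at 37 °C with 5 mg/mL trypsin/8 mM nicotinamide. Fluorescence read. Mean ± s.d., triplicate wells, three independent experiments.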

[2] = biological target: T1, NAD-dependent protein deacylase sirtuin-6; assay: Activation of N-terminal his-tagged human SIRT6 expressed in Escherichia coli M15 [pREP4] assessed as increase in deacetylation activity incubated for 2 hrs using Ac-RYQK(Ac)-AMC substrate by FDL assay relative to control
[3] = tested on: PANC-1; assay: Antiproliferative activity against human PANC1 cells assessed as reduction in cell viability incubated for 72 hrs by MTT assay; assay type: functional, cell-based
Method in brief: (§1)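 PDAC cells grown in DMEM or RPMI1640 with 10% FBS and penicillin/streptomycin at 37 °C, 5% CO2. Plated in triplicate, then treated with a concentration series for 72 h. Viability read by MTT. IC50 calculated from dose-response curves.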

[4] = tested on: ASPC1; assay: Antiproliferative activity against human AsPC1 cells assessed as reduction in cell viability incubated for 72 hrs by MTT assay; assay type: functional, cell-based; method in brief: as §1
[5] = tested on: SK-OV-3; assay: Antiproliferative activity against human SKOV3 cells assessed as reduction in cell viability incubated for 72 hrs by MTT assay; assay type: functional, cell-based
[6] = tested on: PANC-1; assay: Inhibition of colony formation in human PANC1 cells incubated for 9 to 18 days by crystal violet staining based assay; assay type: functional, cell-based
Method in brief: (§2)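 Cells are seeded per well at the line-specific density: BXPC-3 750, PANC-1 500, AsPC-1 2200, MIAPaCa-2 500. Compound at several concentrations is added after 24 h. Incubation runs 9–18 days (BXPC-3 18 days, PANC-1 14 days). Cells are then fixed with 4% paraformaldehyde and stained with crystal violet, and colonies of more than 50 cells are counted.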

[7] = tested on: ASPC1; assay: Inhibition of colony formation in human AsPC1 cells incubated for 9 to 18 days by crystal violet staining based assay; assay type: functional, cell-based; method in brief: as §2
[8] = tested on: BXPC-3; assay: Induction of cell cycle arrest in human BxPC3 cells assessed as increase in accumulation at G2 phase incubated for 48 hrs by propidium iodide staining based flow cytometry; assay type: functional
Method in brief: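 PANC-1 and BXPC-3 cells in 6-well plates treated with a concentration series for 48 h. Stained with 50 µg/mL propidium iodide for 30 min in the dark. DNA content analysed by flow cytometry for cell-cycle phase distribution.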

[9] = tested on: BXPC-3; assay: Induction of apoptosis in human BxPC3 cells incubated for 48 hrs by propidium iodide and Annexin V-FITC staining based flow cytometry; assay type: functional, cell-based
Method in brief: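 PANC-1 and BXPC-3 cells seeded in 6-well plates and treated with a concentration series for 48 h. Stained with Annexin V-FITC and propidium iodide for 10 min in the dark. Annexin V+ populations measured by flow cytometry.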

[10] = tested on: BXPC-3; assay: Inhibition of cell migration of human BxPC3 cells at 10 umol/L incubated for 24 hrs by inverted microscopy relative to control; assay type: functional; details: BXPC-3, 24 h
Method in brief: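 PDAC cells are grown to a confluent monolayer at 37 °C in 5% CO2. The monolayer is scratched with a 200 μL pipette tip to make a gap of constant width, then washed with PBS. Cells are exposed to a range of compound concentrations. They are imaged by inverted microscope after 24 h. Migrated cells are counted by hand, and inhibition is expressed relative to untreated wells (100%).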

[11] = biological target: T1, NAD-dependent protein deacylase sirtuin-6; assay: […] in human PANC1 cells assessed as reduction in H3K18ac levels incubated for 72 hrs by Western blot analysis; assay type: cell-based; details: PANC-1
Method in brief: (§3)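 Cells incubated 72 h with various compound concentrations; whole-cell RIPA lysates with protease inhibitors, BCA-normalised, separated on 12% SDS-PAGE, transferred to PVDF, blocked in 5% milk or BSA. Probed 10 h at 4 °C with antibodies to SIRT6, acetyl-H3K9/K18/K56, total H3, Lin28b, Myc, IGF2BP3, β-actin; HRP secondary, chemiluminescent detection.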

[12] = biological target: T1, NAD-dependent protein deacylase sirtuin-6; assay: […] in human PANC1 cells assessed as reduction in H3K56ac levels incubated for 72 hrs by Western blot analysis; assay type: cell-based; details: PANC-1; method in brief: as §3
[13] = biological target: T1, NAD-dependent protein deacylase sirtuin-6; assay: […] in human BxPC3 cells assessed as reduction in Lin28b expression levels at 25 uM incubated for 72 hrs by Western blot analysis; assay type: cell-based; details: BXPC-3; method in brief: as §3
[14] = biological target: T1, NAD-dependent protein deacylase sirtuin-6; assay: […] in human PANC1 cells assessed as reduction in IGF2BP3 expression levels at 25 uM incubated for 72 hrs by Western blot analysis; assay type: cell-based; details: PANC-1; method in brief: as §3
[15] = Half life in Sprague-Dawley rat at 10 mg/kg, po after 0.083 to 24 hrs by LC-MS/MS analysis; assay type: ADME, organism-based; details: in vivo
Method in brief: (§4)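 Male Sprague-Dawley rats, 6-8 weeks old. Dosing solution of 10 (PO) or 2 (IV) mg/mL in 5% DMSO, 10% Solutol and 85% saline, pH 7. Blood taken by cardiac puncture at 0.083–24 h (PO) or 0.25–24 h (IV). Plasma levels measured by LC-MS/MS. Values are mean ± SD, n = 3.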

[16] = Cmax in Sprague-Dawley rat at 10 mg/kg, po after 0.083 to 24 hrs by LC-MS/MS analysis; assay type: ADME, organism-based; set-up: dose 10 mg/kg, route oral; details: in vivo; method in brief: as §4
[17] = AUC (0 to infinity) in Sprague-Dawley rat at 10 mg/kg, po after 0.083 to 24 hrs by LC-MS/MS analysis; assay type: ADME, organism-based; set-up: dose 10 mg/kg, time infinity, route oral; details: in vivo; method in brief: as §4
[18] = Oral bioavailability in Sprague-Dawley rat at 10 mg/kg after 0.083 to 24 hrs by LC-MS/MS analysis; assay type: ADME, organism-based; details: in vivo
Method in brief: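 Male Sprague-Dawley rats, 6–8 weeks old, received a single dose of 10 mg/kg p.o. or 2 mg/kg i.v. The vehicle was 5% DMSO, 10% Solutol and 85% saline at pH 7. Blood was taken by cardiac puncture at 0.083–24 h (p.o.) or 0.25–24 h (i.v.), and plasma was measured by LC-MS/MS. Values are mean ± SD, n = 3.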

[19] = Half life in Sprague-Dawley rat at 2 mg/kg, iv after 0.25 to 24 hrs by LC-MS/MS analysis; assay type: ADME, organism-based; details: in vivo; method in brief: as §4
[20] = biological target: NAD-dependent protein deacetylase sirtuin-3, mitochondrial (Homo sapiens, UniProt Q9NTG7); assay: Inhibition of SIRT3 (unknown origin) by FDL assay
Method in brief: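 SIRT3 and SIRT5 tested by an outsourced FDL fluorogenic deacetylase assay, each from a different contract provider. The IC50 was determined for each enzyme, with concentrations going up to 200 μM.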

[21] = biological target: Histone deacetylase 1 (Homo sapiens, UniProt Q13547); assay: Inhibition of HDAC1 (unknown origin) by FDL assay
Method in brief: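 Selectivity testing by FDL assay at concentrations up to 200 µM. SIRT1-2 assays run by an outside contract provider. Values reported as IC50.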

T1 sequence (Q8N6T7 whole entry): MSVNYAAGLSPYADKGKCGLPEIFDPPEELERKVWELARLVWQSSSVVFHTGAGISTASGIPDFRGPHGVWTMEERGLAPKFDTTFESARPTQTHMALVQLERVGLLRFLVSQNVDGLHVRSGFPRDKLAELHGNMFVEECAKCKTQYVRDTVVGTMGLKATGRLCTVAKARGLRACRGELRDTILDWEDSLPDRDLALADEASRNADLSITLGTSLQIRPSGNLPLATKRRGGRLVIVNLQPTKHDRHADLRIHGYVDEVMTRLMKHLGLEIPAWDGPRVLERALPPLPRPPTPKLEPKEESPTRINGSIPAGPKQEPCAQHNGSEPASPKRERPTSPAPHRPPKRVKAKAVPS
Chain of NAD-dependent protein deacetylase sirtuin-3, mitochondrial (Q9NTG7 whole entry): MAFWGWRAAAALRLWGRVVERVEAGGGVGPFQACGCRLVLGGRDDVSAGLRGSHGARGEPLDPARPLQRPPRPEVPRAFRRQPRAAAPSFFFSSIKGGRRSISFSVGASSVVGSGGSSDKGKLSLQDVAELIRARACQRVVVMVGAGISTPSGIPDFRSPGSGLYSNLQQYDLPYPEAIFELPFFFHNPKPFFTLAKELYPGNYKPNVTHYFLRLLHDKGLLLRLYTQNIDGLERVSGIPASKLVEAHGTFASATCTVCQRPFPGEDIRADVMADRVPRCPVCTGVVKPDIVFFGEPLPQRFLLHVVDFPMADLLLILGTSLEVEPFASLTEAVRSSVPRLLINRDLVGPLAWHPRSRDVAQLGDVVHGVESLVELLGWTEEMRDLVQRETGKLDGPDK
Chain of Histone deacetylase 1 (Q13547 whole entry): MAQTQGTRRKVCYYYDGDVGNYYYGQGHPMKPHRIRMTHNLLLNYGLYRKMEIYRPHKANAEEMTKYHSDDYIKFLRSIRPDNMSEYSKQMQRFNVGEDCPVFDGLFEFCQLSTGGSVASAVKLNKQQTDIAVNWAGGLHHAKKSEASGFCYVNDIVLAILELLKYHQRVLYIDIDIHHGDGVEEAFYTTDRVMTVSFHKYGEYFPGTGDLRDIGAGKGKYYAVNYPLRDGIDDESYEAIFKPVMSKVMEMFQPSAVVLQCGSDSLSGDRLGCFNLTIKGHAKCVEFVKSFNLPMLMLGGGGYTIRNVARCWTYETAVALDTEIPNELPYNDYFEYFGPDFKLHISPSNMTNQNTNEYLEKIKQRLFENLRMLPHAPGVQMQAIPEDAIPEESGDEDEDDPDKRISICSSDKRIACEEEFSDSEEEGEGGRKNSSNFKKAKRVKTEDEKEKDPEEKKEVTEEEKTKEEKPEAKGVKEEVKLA

Work on `O=C(NC(c1ccccc1)c1ccccc1)c1cc(-c2cc3ccccc3o2)nc2ccccc12` yielded an Activity [1] of 1230%, an EC1.5 [2] of 0.58 µM and an EC50 [2] of 5.35 µM. The Activity [3] was “Dose-dependent effect”, the IC50 ([3]; PANC-1, 72 h) was 4.13 µM and the Activity [4] was “Dose-dependent effect”. For the same molecule, the IC50 ([4]; ASPC1, 72 h) was 9.66 µM, the Activity [5] was “Active” and the inhibition [6] was “Dose-dependent effect”. For the same molecule, the inhibition [7] was “Dose-dependent effect”, the Activity [8] was “Dose-dependent effect” and the Activity [9] was “Dose-dependent effect”. The inhibition at 10 µM [10] was 70%, the inhibition [11] was “Dose-dependent effect” and the inhibition [12] was “Dose-dependent effect”. For the same molecule, the inhibition [13] was “Active”, the inhibition [14] was “Active” and the half-life [15] was 7.52 h. It also gave a Cmax [16] of 98.5 ng/mL, an AUC [17] of 755.57 ng·mL·h and a bioavailability [18] of 4.24%. The t1/2 [19] was 9.06 h, the IC50 [20] was > 200 µM and the IC50 [21] was > 200 µM.
